Assay: Toxicity liver stage against HepG2, at 10uM
Type: cell-based
Design: test concentration 10 uM, cell line HepG2-A16-CD81EGFP
Settings: human, HepG2-A16-CD81EGFP cells; read-out: INHIBITION
Summary of the method: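 Uninfected HepG2-A16-CD81EGFP cells, 3 × 10^3 per well, 1536-well, plated on prespotted compound at 10 μM final, parasite-free screening media added to match infected plates; puromycin 10 μM positive, DMSO 0.5% negative; run in parallel with 48 h PbLuc assay at 37 °C, 5% CO2; viability by CellTiter-Glo luminescence, normalized to controls.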

SMILES: Nc1nc(CN2CCCC(Cn3cncn3)C2)nc2ccccc12 (stereo not given)
- cytotoxicity at 10 µM: -8.21%

SMILES: O=C1N(c2cncnc2)CCC12CCCN(Cc1cccnc1)C2 (stereo not given)
- cytotoxicity at 10 µM: -79.6%

SMILES: COC(=O)c1cccc(NC(=O)CN2CCN(S(C)(=O)=O)CC2)c1
- cytotoxicity at 10 µM: 11.3%

SMILES: Cc1ccc(NC2CCN(C(=O)c3cc(C)sc3C)CC2)nn1
- cytotoxicity at 10 µM: -5.59%

SMILES: COCC1CCN(c2nc(C(C)(C)C)nc3c2cnn3C)C1 (stereo not given)
- cytotoxicity at 10 µM: -8.44%

SMILES: CC(C)(C)C(=O)N1CCCC1c1nccnc1Cl (stereo not given)
- cytotoxicity at 10 µM: 2.83%

SMILES: CNc1nc(C2CCN(C(=O)CC3CCCC3)C2)nc2c1CN(C)CC2 (stereo not given)
- cytotoxicity at 10 µM: -40.4%

SMILES: Cc1c[nH]c(CN(C)C(C(=O)O)c2c(F)cccc2OC(C)C)n1 (stereo not given)
- cytotoxicity at 10 µM: -50.6%

SMILES: CCCn1c(NCCc2ccccc2)nc2c(C)nn(C)c2c1=O
- cytotoxicity at 10 µM: 66.4%

SMILES: CN(C)CCn1ccc2cc(NC(=O)NCc3ncnn3C)ccc21
- cytotoxicity at 10 µM: -6.52%

SMILES: COC(=O)C1CCN(C(=O)Cn2ccc(-c3ccsc3)n2)CC1
- cytotoxicity at 10 µM: -6.58%

SMILES: CS(=O)(=O)N1CC[C@H]2OCC[C@@]2(C(=O)NCCc2ccccn2)C1
- cytotoxicity at 10 µM: -101%

SMILES: CCN(CCC1CCN(C(=O)NCc2nncn2CC)CC1)CC1CC1
- cytotoxicity at 10 µM: -2.75%

SMILES: O=C(c1c(O)cc(F)cc1F)N1CCc2cnccc21
- cytotoxicity at 10 µM: -4.18%

SMILES: CC(C)S(=O)(=O)NCC(Cc1cccc(F)c1)N1CCNC1=O (stereo not given)
- cytotoxicity at 10 µM: -1%

SMILES: COc1ccc(CN2CCCC(N3CCCC3)C2)cc1Cn1cncn1 (stereo not given)
- cytotoxicity at 10 µM: 7.33%

SMILES: CS(=O)(=O)N1C[C@@H](F)[C@@H](OCc2nc3ccccc3o2)C1
- cytotoxicity at 10 µM: -4.47%

SMILES: COCc1cncc2c1CCN(Cc1ccccn1)C2
- cytotoxicity at 10 µM: -10.2%

SMILES: O=C(O)c1ccn(-c2ccccc2NS(=O)(=O)c2cccc(F)c2)n1
- cytotoxicity at 10 µM: -18.6%

SMILES: Cc1nc(COC(=O)c2cccnc2C)no1
- cytotoxicity at 10 µM: -0.2%

SMILES: CCc1[nH]c2c(CNc3cnccn3)cc(F)cc2c1C
- cytotoxicity at 10 µM: -2.61%

SMILES: CCN(CC)S(=O)(=O)c1cc2c3c(c1)c(C)cc(=O)n3CCC2
- cytotoxicity at 10 µM: 2.85%

SMILES: CN(Cc1c(F)cccc1Cl)C(=O)Cn1cnc(C#N)n1
- cytotoxicity at 10 µM: -5.5%

SMILES: O=S(=O)(c1cccnc1)N1CCC(OCCCc2ccccc2)C1 (stereo not given)
- cytotoxicity at 10 µM: 9.31%

SMILES: NCC1[C@H]2CN(Cc3cccc(Cl)c3)C[C@@H]12 (stereo not given in full)
- cytotoxicity at 10 µM: -9.17%

SMILES: CO[C@H]1C[C@@H](O)C12CCN(CCCOc1ccc(C(N)=O)cc1)CC2
- cytotoxicity at 10 µM: -5.66%

SMILES: CN1CCN(S(=O)(=O)c2cccc(F)c2)c2ccccc21
- cytotoxicity at 10 µM: 38.5%

SMILES: COCCN(C/C=C/c1ccccc1)Cc1nccs1
- cytotoxicity at 10 µM: 42.8%

SMILES: Cc1nc2ccccc2n1Cc1cc(C(=O)N(C)C2CCOC2)n[nH]1 (stereo not given)
- cytotoxicity at 10 µM: 4.91%

SMILES: Cn1cc(C2COC3(CCN(C(=O)Cn4cccn4)CC3)C2)cn1 (stereo not given)
- cytotoxicity at 10 µM: 2.7%

SMILES: Cc1cc(CN2CCN(C(C)c3nc(C(C)C)no3)CC2)no1 (stereo not given)
- cytotoxicity at 10 µM: 3.29%

SMILES: c1cnc(N2CCCC3(CCN(Cc4cccs4)C3)C2)nc1 (stereo not given)
- cytotoxicity at 10 µM: 2.58%

SMILES: CN(C)CCOc1ccccc1N1CCN(C(=O)c2ccoc2)CC1
- cytotoxicity at 10 µM: 24.8%

SMILES: COc1cccc(CN(C)CC(=O)NC2(C)CCS(=O)(=O)C2)c1 (stereo not given)
- cytotoxicity at 10 µM: -2.3%

SMILES: Cc1cc(NCCSc2nccn2C)n2nc(C)c(C)c2n1
- cytotoxicity at 10 µM: 9.75%

SMILES: CC(C)c1nc(C2CCCN(C(=O)c3nccn4ccnc34)C2)no1 (stereo not given)
- cytotoxicity at 10 µM: -12.7%

SMILES: Cc1n[nH]c(C2CN(C(=O)c3ccc(=O)n(C)c3)CCO2)n1 (stereo not given)
- cytotoxicity at 10 µM: 3.75%

SMILES: O=C(Nc1cnn(-c2ccccc2Cl)c1)N[C@@H]1C=C[C@H](CO)C1
- cytotoxicity at 10 µM: 0.836%

SMILES: Cc1cc(CN2CCN3C[C@H](c4ccccc4)[C@@H](CO)[C@H]3C2)on1
- cytotoxicity at 10 µM: 7.66%

SMILES: COc1ccc2c(c1)CC(C1CCOCC1)N(C(=O)c1cnccn1)C2 (stereo not given)
- cytotoxicity at 10 µM: 5.21%

SMILES: O=C(Nc1cc(C(F)(F)F)c[nH]c1=O)C1CCCNC1 (stereo not given)
- cytotoxicity at 10 µM: 5.15%

SMILES: COC1CCN(C(=O)Cn2cccc(C(F)(F)F)c2=O)C1 (stereo not given)
- cytotoxicity at 10 µM: 2.23%

SMILES: Cc1ccc(-c2nnc(CN3CCOC(Cn4cncn4)C3)o2)cc1 (stereo not given)
- cytotoxicity at 10 µM: -10.2%

SMILES: Cc1nc2ccccc2n1Cc1cc(C(=O)N2C[C@@H](C)O[C@@H](C)C2)no1
- cytotoxicity at 10 µM: 25.7%

SMILES: Cc1cnc(CNC(=O)N(CCCO)C2CCc3ccccc32)s1 (stereo not given)
- cytotoxicity at 10 µM: -17.2%
